ChEMBL document CHEMBL1629613, “Klebsiella pneumoniae OmpA confers resistance to antimicrobial peptides” (2009)
In brackets after ≈: the same amount, converted by molar mass. Activity calls are given as the source filed them. The calls are words filed in the database; no cut-off is given here.

Columns and labels:
Klebsiella pneumoniae [1] = assay: Antimicrobial activity against Klebsiella pneumoniae 52145; format: functional
Klebsiella pneumoniae [2] = assay: Antimicrobial activity against Klebsiella pneumoniae 52145 at 100 ug/disk by disk diffusion method; format: functional, organism-based
In short: (§1)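 Disk diffusion with SDS at 100 µg per disk.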

Klebsiella pneumoniae [3] = assay: Antimicrobial activity against Klebsiella pneumoniae 52OmpA2 at 80 ug/disk by disk diffusion method; format: functional; details: 52OmpA2, read-out: IZ
In short: (§2)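 Disk diffusion with novobiocin at 80 µg per disk. The diffusion halo was measured in cm and reported as mean ± error, with groups compared by P value.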

Klebsiella pneumoniae [4] = assay: Antimicrobial activity against Klebsiella pneumoniae 52OmpA2 at 100 ug/disk by disk diffusion method; format: functional, organism-based; in short: as §1
Klebsiella pneumoniae [5] = assay: Antimicrobial activity against Klebsiella pneumoniae 52OmpA2Com; format: functional
Klebsiella pneumoniae [6] = assay: Antimicrobial activity against wcaK2-deficient Klebsiella pneumoniae 52145 assessed as decrease in bacterial survival; format: functional, organism-based
In short: (§3)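 Bacterial survival assay: cells were exposed to polymyxin B or protamine for 1 h, or to HNP-1 at a fixed 20 µg/ml for 3 h, and surviving bacteria were then counted. Polymyxin B curves are the mean ± SD of six samples from three independently grown batches. HNP-1 data are the mean ± SD of three experiments, each run in duplicate. Strains were compared by two-tailed t test.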

Klebsiella pneumoniae [7] = assay: Antimicrobial activity against Klebsiella pneumoniae 52145 assessed as induction of bacterial wall damage by propidium iodide staining-based fluorescence spectroscopy; format: functional, organism-based
Klebsiella pneumoniae [8] = assay: Antimicrobial activity against Klebsiella pneumoniae 52OmpA2Com assessed as decrease in bacterial survival after 1 hr; format: functional, organism-based; in short: as §3
Klebsiella pneumoniae [9] = assay: Antimicrobial activity against Klebsiella pneumoniae 52145 assessed as decrease in bacterial survival after 1 hr; format: functional, organism-based; in short: as §3
Klebsiella pneumoniae [10] = assay: Binding affinity to wcaK2-deficient Klebsiella pneumoniae 52OmpA2 lipopolysaccharide assessed as amount of peptide bound at 16 ug/ml after 30 mins
In short: (§4)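 LPS was purified from capsule (CPS) mutants to avoid copurifying capsule. LPS at 50 µg/ml was incubated with polymyxin B at 16 µg/ml for 30 min, and the bound peptide was measured in µg/ml.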

Klebsiella pneumoniae [11] = assay: Binding affinity to Klebsiella pneumoniae 52OmpA2 outer membrane assessed as amount of peptide bound at 16 ug/ml after 30 mins
In short: (§5)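 Bacteria were incubated with the peptide for 30 min, and the amount of peptide bound was then determined, expressed in µg/ml. Strains were compared by two-tailed t test.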

Klebsiella pneumoniae [12] = assay: Antimicrobial activity against Klebsiella pneumoniae 52145 assessed as decrease in bacterial survival at 1 ug/ml pre-exposed for 1 hr during growth phase; format: functional, organism-based
In short: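 Cells were pretreated during growth with polymyxin B (final 1 µg/ml, 1 h), washed, and then tested for polymyxin B susceptibility by the same survival assay, alongside untreated cells. Values are the mean ± SD of six samples from three independently grown batches. Pretreated and untreated cells were compared by two-tailed t test.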

Klebsiella pneumoniae [13] = assay: Antimicrobial activity against Klebsiella pneumoniae 52145 by Etest; format: functional, organism-based
Klebsiella pneumoniae [14] = assay: Antimicrobial activity against Klebsiella pneumoniae 52OmpA2 assessed as induction of bacterial wall damage by propidium iodide staining-based fluorescence spectroscopy; format: functional, organism-based
Klebsiella pneumoniae [15] = assay: Antimicrobial activity against Klebsiella pneumoniae 52OmpA2 assessed as decrease in bacterial survival after 1 hr; format: functional, organism-based; in short: as §3
Klebsiella pneumoniae [16] = assay: Antimicrobial activity against Klebsiella pneumoniae 52OmpAK36 harboring OmpA K36 mutant gene assessed as decrease in bacterial survival after 1 hr by coomassie blue staining; format: functional, organism-based
Klebsiella pneumoniae [17] = assay: Binding affinity to Klebsiella pneumoniae 52145 outer membrane assessed as amount of peptide bound at 16 ug/ml after 30 mins; in short: as §5
Klebsiella pneumoniae [18] = assay: Antimicrobial activity against wcaK2-deficient Klebsiella pneumoniae 52OmpA2 assessed as decrease in bacterial survival; format: functional, organism-based; in short: as §3
Klebsiella pneumoniae [19] = assay: Antimicrobial activity against Klebsiella pneumoniae 52OmpA2Com by Etest; format: functional, organism-based
Klebsiella pneumoniae [20] = assay: Binding affinity to wcaK2-deficient Klebsiella pneumoniae 52145 lipopolysaccharide assessed as amount of peptide bound at 16 ug/ml after 30 mins; in short: as §4
Klebsiella pneumoniae [21] = assay: Antimicrobial activity against Klebsiella pneumoniae 52OmpA2 by Etest; format: functional, organism-based
Klebsiella pneumoniae [22] = assay: Antimicrobial activity against Klebsiella pneumoniae 52145 at 80 ug/disk by disk diffusion method; format: functional, organism-based; in short: as §2

Work on `CO/N=C(\C(=O)N[C@@H]1C(=O)N2C(C(=O)O)=C(COC(C)=O)CS[C@H]12)c1csc(N)n1` [CEFOTAXIME] yielded an MIC (Klebsiella pneumoniae [1]) of 0.05 µg/mL (≈ 0.11 µM).
`O=C(O)c1cn(C2CC2)c2cc(N3CCNCC3)c(F)cc2c1=O` [CIPROFLOXACIN] showed an MIC (Klebsiella pneumoniae [1]) of 0.05 µg/mL (≈ 0.151 µM).
For `C[C@@H](O)[C@H]1C(=O)N2C(C(=O)O)=C(SCCNC=N)C[C@H]12` [IMIPENEM ANHYDROUS], the MIC (Klebsiella pneumoniae [1]) was 0.05 µg/mL (≈ 0.167 µM).
In the case of `CO[C@@H]1[C@@H](OC(N)=O)[C@@H](O)[C@H](Oc2ccc3c(O)c(NC(=O)c4ccc(O)c(CC=C(C)C)c4)c(=O)oc3c2C)OC1(C)C` [NOVOBIOCIN], the Activity (Klebsiella pneumoniae [2]) is reported as “inactive”, the zone of inhibition at 80 µg/disc (Klebsiella pneumoniae [3]) is reported as 8.5 mm and the Activity (Klebsiella pneumoniae [4]) is reported as “inactive”.
`CC1(C)S[C@@H]2[C@H](NC(=O)[C@H](N)c3ccc(O)cc3)C(=O)N2[C@H]1C(=O)O` [AMOXICILLIN] showed an MIC (Klebsiella pneumoniae [1]) of 2 µg/mL (≈ 5.47 µM).
With GENTAMICIN the MIC (Klebsiella pneumoniae [1]) was 0.15 µg/mL and the MIC (Klebsiella pneumoniae [5]) was 0.15 µg/mL.
POLYMYXIN B was tested, and the inhibition (Klebsiella pneumoniae [6]) was “Active”, the Activity (Klebsiella pneumoniae [7]) was “inactive” and the Activity (Klebsiella pneumoniae [8]) was “Active”. The Activity (Klebsiella pneumoniae [9]) was “inactive”, the Activity (Klebsiella pneumoniae [10]) was 4.4 µg/mL and the Activity (Klebsiella pneumoniae [11]) was 8.1 µg/mL. For the same compound, the Activity (Klebsiella pneumoniae [12]) was “inactive”, the MIC (Klebsiella pneumoniae [13]) was 0.75 µg/mL and the Activity (Klebsiella pneumoniae [14]) was “inactive”. The inhibition (Klebsiella pneumoniae [15]) was “Active”, the inhibition (Klebsiella pneumoniae [16]) was “inactive” and the Activity (Klebsiella pneumoniae [17]) was 7.4 µg/mL. For the same compound, the inhibition (Klebsiella pneumoniae [18]) was “Active”, the MIC (Klebsiella pneumoniae [19]) was 0.75 µg/mL and the Activity (Klebsiella pneumoniae [20]) was 4.8 µg/mL. It also gave an MIC (Klebsiella pneumoniae [21]) of 0.31 µg/mL and an inhibition zone (IZ) (Klebsiella pneumoniae [22]) of 9 mm.
